{"data": "Results from different studies", "Pancreatic alpha-amylase": "Pancreatic alpha-amylase (Homo sapiens, UniProt P04746)", "CYP3A7": "Cytochrome P450 3A7 (CYP3A7, Homo sapiens, UniProt P24462)", "note": "Lines come from different studies, so protocols differ."}
{"Compound": "Oc1ccc([C@@H]2c3c(O)cc(O)cc3[C@@H]3c4c(cc(O)c5c4[C@@H]2[C@H](c2ccc(O)cc2)[C@H]5c2cc(O)cc4c2[C@@H](c2cc(O)cc(O)c2)[C@H](c2ccc(O)cc2)O4)O[C@H]3c2ccc(O)cc2)cc1", "target": "Pancreatic alpha-amylase", "observed": "enzyme activity", "mode": "inhibitor", "quantity": "IC50", "value": "6.1 µM"}
{"Compound": "C[C@@H](O)[C@H](NC(=O)[C@H](Cc1ccc(O)cc1)NC(=O)[C@H](Cc1ccc(O)cc1)NC(=O)[C@H](CO)NC(=O)[C@H](CCCNC(=N)N)NC(=O)[C@H](Cc1c[nH]cn1)NC(=O)[C@@H](N)Cc1c[nH]c2ccccc12)C(=O)N[C@@H](Cc1c[nH]c2ccccc12)C(=O)N[C@@H](CC(N)=O)C(=O)O", "target": "Albumin (ALB, Bos taurus, UniProt P02769)", "observed": "binding", "method": "SPR", "quantity": "Kd", "value": "6.12 µM"}
{"Compound": "COc1ccc2c(O[C@@H]3C[C@H]4C(=O)N[C@]5(C(=O)NS(=O)(=O)C6CC6)C[C@H]5/C=C\\CCCCN(C)C(=O)[C@@H]4C3)cc(-c3nc(C(C)C)cs3)nc2c1C", "target": "CYP3A7", "observed": "enzyme activity", "mode": "inhibitor", "method": "mass spectrometry", "time": "5 min", "quantity": "IC50", "value": "16.1 µM"}
{"Compound": "CCN(CC)c1ccc(/C=N/c2ccc(Cl)cc2)c(O)c1", "target": "Pancreatic alpha-amylase", "observed": "enzyme activity", "mode": "inhibitor", "method": "absorbance", "quantity": "IC50", "value": "63.5 µM"}
{"Compound": "OC[C@H]1O[C@@H](Oc2cc3c4c(c2)[C@@H]([C@@H]2c5cc(O)cc6c5[C@@H](c5cc(O)cc(O)c5[C@H]2c2ccc(O)cc2)[C@H](c2ccc(O)cc2)O6)[C@H](c2ccc(O)cc2)c2c(O)cc(O)cc2[C@H]4[C@H](c2ccc(O)cc2)O3)[C@H](O)[C@@H](O)[C@@H]1O", "target": "Pancreatic alpha-amylase", "observed": "enzyme activity", "mode": "inhibitor", "quantity": "IC50", "value": "> 100 µM"}
{"Compound": "C=C[C@@H]1C[C@]1(NC(=O)[C@@H]1C[C@@H](Oc2ncc(OC)c3ccc(Cl)cc23)CN1C(=O)[C@@H](NC(=O)OC(C)(C)C)C(C)(C)C)C(=O)NS(=O)(=O)C1CC1", "target": "CYP3A7", "observed": "enzyme activity", "mode": "inhibitor", "method": "mass spectrometry", "time": "5 min", "quantity": "IC50", "value": "18.3 µM"}
{"Compound": "CCN(CC)c1ccc(/C=N/c2ccc(F)c(Cl)c2)c(O)c1", "target": "Pancreatic alpha-amylase", "observed": "enzyme activity", "mode": "inhibitor", "method": "absorbance", "quantity": "IC50", "value": "190 µM"}
{"Compound": "N=c1c[n+](N2CCOCC2)[n-]o1", "target": "NAD-dependent protein deacylase sirtuin-5, mitochondrial (SIRT5, Homo sapiens, UniProt Q9NXA8)", "observed": "enzyme activity", "mode": "inhibitor", "method": "HPLC", "quantity": "IC50", "value": "8 µM"}
{"Compound": "CCN(CC)c1ccc(/C=N/c2ccccc2F)c(O)c1", "target": "Pancreatic alpha-amylase", "observed": "enzyme activity", "mode": "inhibitor", "method": "absorbance", "quantity": "IC50", "value": "255 µM"}
{"Compound": "O=C1CCc2ccccc2O1", "target": "Carbonic anhydrase 9 (CA9, Homo sapiens, UniProt Q16790)", "observed": "enzyme activity", "mode": "inhibitor", "method": "stopped-flow", "quantity": "Ki", "value": "4.1 µM"}
